Measurements: ChEMBL document CHEMBL1148146, “14'-Hydroxymytoxin B and 16-hydroxyroridin E, two new cytotoxic trichothecenes from Myrothecium roridum” (J Nat Prod, 2002)

Columns and labels:
[1] = Cytotoxicity against human high-grade leiomyosarcoma cells after overnight incubation by Alamar blue assay; format: functional, cell-based
In short: (§1)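 Primary tumor cell cultures that passed histological and cytological screening; thawed at 37 °C, resuspended in maintenance medium, live/dead counted, plated at 1.0 × 10^3 cells/well. Samples added at 1/10 cell suspension volume, overnight at 37 °C. Alamar Blue then added at 1/10 well volume; fluorescence (ex 530, em 590 nm) read at 3 h and 3 days post-dye. Percent inhibition versus untreated and cell-free controls gave IC50.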

[2] = Cytotoxicity against human primary soft tissue sarcoma cells after overnight incubation by Alamar blue assay; format: functional, cell-based; in short: as §1

CC1=C[C@H]2O[C@@H]3C[C@@H](OC(=O)/C=C/C=C\C(OCCC4=CCOC4=O)C(C)O)[C@](C)([C@@]2(COC(=O)/C=C(\C)CCO)CC1)[C@]31CO1 (stereo partly specified) [TRICHOVERRITONE]
IC50 [1]: 0.026 pM | IC50 [2]: 0.13 pM

C/C1=C\C(=O)OC[C@]23CCC(CO)=C[C@H]2O[C@@H]2C[C@@H](OC(=O)/C=C\C=C\[C@H]([C@@H](C)O)OCC1)[C@@]3(C)[C@]21CO1
IC50 [1]: 0.085 pM | IC50 [2]: 0.046 pM

CC1=C[C@H]2O[C@@H]3C[C@@H](OC(=O)/C=C/C=C\C(OCCC4=CCOC4=O)C(C)O)[C@](C)([C@@]2(CO)CC1)[C@]31CO1 (stereo partly specified)
IC50 [1]: 0.018 pM | IC50 [2]: 0.03 pM
